{"source": "ChEMBL document CHEMBL4028836", "about": "“Optimization of M4 positive allosteric modulators (PAMs): The discovery of VU0476406, a non-human primate in vivo tool compound for translational pharmacology” (Bioorg Med Chem Lett, 2017)", "key": {"[1]": {"experiment": "Drug metabolism in cynomolgus monkey cryopreserved hepatocytes assessed as metabolite M3 formation", "type": "ADME, cell-based, Macaca fascicularis, Hepatocyte"}, "[2]": {"molecular_target": "Voltage-gated inwardly rectifying potassium channel KCNH2 (Homo sapiens, UniProt Q12809)", "sequence (Q12809 whole entry)": "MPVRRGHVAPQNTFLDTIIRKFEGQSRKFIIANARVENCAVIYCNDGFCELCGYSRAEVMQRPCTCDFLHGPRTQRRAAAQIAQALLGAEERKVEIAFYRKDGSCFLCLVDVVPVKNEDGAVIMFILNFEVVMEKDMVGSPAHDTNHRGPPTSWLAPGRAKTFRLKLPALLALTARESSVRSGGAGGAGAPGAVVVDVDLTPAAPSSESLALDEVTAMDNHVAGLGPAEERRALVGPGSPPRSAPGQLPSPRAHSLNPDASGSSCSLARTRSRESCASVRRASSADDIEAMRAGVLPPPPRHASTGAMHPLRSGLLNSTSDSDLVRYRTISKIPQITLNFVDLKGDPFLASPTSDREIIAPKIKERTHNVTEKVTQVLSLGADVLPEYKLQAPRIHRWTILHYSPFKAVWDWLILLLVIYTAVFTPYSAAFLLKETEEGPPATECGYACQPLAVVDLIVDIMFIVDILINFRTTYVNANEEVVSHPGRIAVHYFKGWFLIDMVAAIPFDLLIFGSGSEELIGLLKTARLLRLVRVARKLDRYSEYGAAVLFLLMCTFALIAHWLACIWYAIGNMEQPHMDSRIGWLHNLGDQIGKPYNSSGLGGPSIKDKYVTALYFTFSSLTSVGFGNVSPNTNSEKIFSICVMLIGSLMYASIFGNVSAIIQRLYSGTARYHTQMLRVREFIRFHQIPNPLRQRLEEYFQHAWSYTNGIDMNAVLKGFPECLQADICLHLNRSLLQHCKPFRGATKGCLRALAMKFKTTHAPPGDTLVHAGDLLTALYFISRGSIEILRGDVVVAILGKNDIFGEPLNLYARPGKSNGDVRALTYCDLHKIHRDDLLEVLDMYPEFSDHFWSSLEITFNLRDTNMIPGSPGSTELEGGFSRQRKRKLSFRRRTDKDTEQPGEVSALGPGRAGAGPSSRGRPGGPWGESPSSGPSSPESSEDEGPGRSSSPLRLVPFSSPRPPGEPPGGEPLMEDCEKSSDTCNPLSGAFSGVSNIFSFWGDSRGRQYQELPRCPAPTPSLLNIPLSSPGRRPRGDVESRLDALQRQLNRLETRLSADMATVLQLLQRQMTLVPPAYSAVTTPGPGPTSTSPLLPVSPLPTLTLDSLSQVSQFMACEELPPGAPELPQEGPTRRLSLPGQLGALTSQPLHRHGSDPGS", "experiment": "Inhibition of human ERG"}, "[3]": {"experiment": "Drug metabolism in human cryopreserved hepatocytes assessed as metabolite M8 formation", "type": "ADME, cell-based, Hepatocyte"}, "[4]": {"experiment": "Drug metabolism in human cryopreserved hepatocytes assessed as metabolite M4 formation", "type": "ADME, cell-based, Hepatocyte"}, "[5]": {"experiment": "Drug metabolism in dog cryopreserved hepatocytes assessed as metabolite M6 formation", "type": "ADME, cell-based, Canis lupus familiaris, Hepatocyte"}, "Salmonella typhimurium [6]": {"tested_on": "Salmonella typhimurium", "experiment": "Mutagenicity in Salmonella typhimurium TA100 in presence of S9 fraction by mini-Ames test", "type": "toxicity", "details": "salmonella enterica subsp. enterica serovar typhimurium", "procedure,_shortened": "(§1)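 Mini-Ames mutagenicity assay in Salmonella typhimurium strains TA98 and TA100, run with and without S9 metabolic activation.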"}, "[7]": {"experiment": "Drug metabolism in human cryopreserved hepatocytes assessed as metabolite M7 formation", "type": "ADME, cell-based, Hepatocyte"}, "[8]": {"molecular_target": "Muscarinic acetylcholine receptor M4 (Rattus norvegicus, UniProt P08485)", "sequence (P08485 whole entry)": "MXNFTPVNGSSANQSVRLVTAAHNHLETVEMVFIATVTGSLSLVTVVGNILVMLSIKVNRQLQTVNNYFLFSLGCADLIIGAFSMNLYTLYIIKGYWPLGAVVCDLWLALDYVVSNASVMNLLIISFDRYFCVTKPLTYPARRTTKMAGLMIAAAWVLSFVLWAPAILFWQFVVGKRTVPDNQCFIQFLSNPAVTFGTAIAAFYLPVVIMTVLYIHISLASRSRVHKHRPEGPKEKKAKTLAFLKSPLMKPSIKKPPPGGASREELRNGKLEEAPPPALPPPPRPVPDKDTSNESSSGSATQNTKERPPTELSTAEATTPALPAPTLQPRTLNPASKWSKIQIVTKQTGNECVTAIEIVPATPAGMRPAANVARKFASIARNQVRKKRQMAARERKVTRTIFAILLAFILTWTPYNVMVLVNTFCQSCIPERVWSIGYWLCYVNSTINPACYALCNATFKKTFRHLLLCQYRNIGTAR", "experiment": "Positive allosteric modulation of rat M4 receptor assessed as increase in acetylcholine-induced calcium mobilization", "type": "functional", "procedure,_shortened": "(§2)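 M4 PAM concentration-response curves measured by calcium mobilization at the stated species' receptor. Potency reported as EC50/pEC50 and efficacy as % of acetylcholine maximum.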"}, "Salmonella typhimurium [9]": {"tested_on": "Salmonella typhimurium", "experiment": "Mutagenicity in Salmonella typhimurium TA98 by mini-Ames test", "type": "toxicity", "details": "salmonella enterica subsp. enterica serovar typhimurium", "procedure,_shortened": "as §1"}, "[10]": {"experiment": "Drug metabolism in human cryopreserved hepatocytes assessed as metabolite M3 formation", "type": "ADME, cell-based, Hepatocyte"}, "[11]": {"experiment": "Drug metabolism in cynomolgus monkey cryopreserved hepatocytes assessed as metabolite M8 formation", "type": "ADME, cell-based, Macaca fascicularis, Hepatocyte"}, "[12]": {"molecular_target": "Muscarinic acetylcholine receptor M3 (Homo sapiens, UniProt P20309)", "sequence (P20309 whole entry)": "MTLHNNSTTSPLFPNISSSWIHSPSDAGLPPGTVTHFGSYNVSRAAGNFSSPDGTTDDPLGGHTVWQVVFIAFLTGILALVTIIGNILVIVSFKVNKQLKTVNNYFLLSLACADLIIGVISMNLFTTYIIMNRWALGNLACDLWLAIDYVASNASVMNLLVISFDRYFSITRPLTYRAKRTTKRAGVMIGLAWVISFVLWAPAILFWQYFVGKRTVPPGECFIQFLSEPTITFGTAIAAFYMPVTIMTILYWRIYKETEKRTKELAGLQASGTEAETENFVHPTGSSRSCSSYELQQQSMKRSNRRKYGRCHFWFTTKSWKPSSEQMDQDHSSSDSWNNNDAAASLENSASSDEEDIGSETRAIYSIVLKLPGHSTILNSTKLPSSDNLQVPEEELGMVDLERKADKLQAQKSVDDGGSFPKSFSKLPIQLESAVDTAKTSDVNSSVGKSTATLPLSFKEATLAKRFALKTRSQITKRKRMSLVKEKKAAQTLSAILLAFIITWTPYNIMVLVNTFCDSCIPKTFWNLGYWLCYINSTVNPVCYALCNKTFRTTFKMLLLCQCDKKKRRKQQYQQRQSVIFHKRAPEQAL", "experiment": "Activity at human M3 receptor"}, "[13]": {"experiment": "Drug metabolism in cynomolgus monkey cryopreserved hepatocytes assessed as metabolite M4 formation", "type": "ADME, cell-based, Macaca fascicularis, Hepatocyte"}, "Salmonella typhimurium [14]": {"tested_on": "Salmonella typhimurium", "experiment": "Mutagenicity in Salmonella typhimurium TA100 in absence of S9 fraction by mini-Ames test", "type": "toxicity", "details": "salmonella enterica subsp. enterica serovar typhimurium", "procedure,_shortened": "as §1"}, "Rattus norvegicus": {"tested_on": "Rattus norvegicus", "experiment": "Elimination half-life in Sprague-Dawley rat at 0.1 to 1 mg/kg, iv", "type": "ADME, organism-based", "details": "in vivo"}, "[15]": {"molecular_target": "T1, Muscarinic acetylcholine receptor M4 (Homo sapiens, UniProt P08173)", "T1 sequence (P08173 whole entry)": "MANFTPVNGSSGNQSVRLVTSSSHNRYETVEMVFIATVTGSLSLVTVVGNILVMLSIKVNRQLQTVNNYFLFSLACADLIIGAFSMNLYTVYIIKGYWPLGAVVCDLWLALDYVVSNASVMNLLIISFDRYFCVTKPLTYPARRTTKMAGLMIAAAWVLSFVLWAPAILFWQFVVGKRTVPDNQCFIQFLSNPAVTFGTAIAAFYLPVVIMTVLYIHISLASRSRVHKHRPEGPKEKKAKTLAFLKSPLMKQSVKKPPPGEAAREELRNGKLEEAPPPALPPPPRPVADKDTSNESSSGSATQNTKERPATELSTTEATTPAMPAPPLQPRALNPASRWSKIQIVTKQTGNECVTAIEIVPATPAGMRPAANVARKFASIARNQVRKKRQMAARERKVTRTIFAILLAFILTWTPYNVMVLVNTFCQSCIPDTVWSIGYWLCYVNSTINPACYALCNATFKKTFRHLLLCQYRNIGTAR", "experiment": "Positive allosteric modulation of human M4 receptor expressed in CHO cells coexpressing Gqi5 assessed as increase in acetylcholine-induced calcium mobilization", "type": "functional, cell-based", "details": "read-out: EC50", "procedure,_shortened": "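Calcium mobilization in CHO cells expressing hM4 with Gqi5. Compound added in presence of a fixed EC20 concentration of acetylcholine. Values are means of three independent experiments, each run in triplicate.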"}, "[16]": {"experiment": "Drug metabolism in dog cryopreserved hepatocytes assessed as metabolite M1 formation", "type": "ADME, cell-based, Canis lupus familiaris, Hepatocyte"}, "[17]": {"experiment": "Drug metabolism in rat cryopreserved hepatocytes assessed as metabolite M5 formation", "type": "ADME, cell-based, Hepatocyte"}, "[18]": {"molecular_target": "Muscarinic acetylcholine receptor M2 (Rattus norvegicus, UniProt P10980)", "sequence (P10980 whole entry)": "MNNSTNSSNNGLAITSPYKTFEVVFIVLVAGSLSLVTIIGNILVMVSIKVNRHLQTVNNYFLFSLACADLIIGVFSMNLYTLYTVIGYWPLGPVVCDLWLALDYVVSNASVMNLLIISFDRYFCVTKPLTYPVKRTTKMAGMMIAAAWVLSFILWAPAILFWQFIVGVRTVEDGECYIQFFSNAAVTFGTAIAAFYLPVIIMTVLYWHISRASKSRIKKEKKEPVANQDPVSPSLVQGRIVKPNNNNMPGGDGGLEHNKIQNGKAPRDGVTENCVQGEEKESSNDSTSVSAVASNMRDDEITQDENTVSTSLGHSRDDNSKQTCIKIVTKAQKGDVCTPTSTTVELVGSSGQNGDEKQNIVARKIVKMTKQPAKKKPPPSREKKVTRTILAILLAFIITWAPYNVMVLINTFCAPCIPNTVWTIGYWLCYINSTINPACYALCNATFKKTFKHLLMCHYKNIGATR", "experiment": "Activity at rat M2 receptor"}, "[19]": {"experiment": "Ratio of unbound brain to plasma concentration in dog at 3 mg/kg, iv or po at 2 hrs post dose", "type": "ADME, organism-based, Canis lupus familiaris", "procedure,_shortened": "(§3)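 CNS penetration in dog by terminal study at 2.0 hr. Brain:plasma Kp, Kp,uu and unbound CSF:plasma ratio determined.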"}, "[20]": {"experiment": "Ratio of unbound CSF to plasma concentration in dog at 3 mg/kg, iv or po at 2 hrs post dose", "type": "ADME, organism-based, Canis lupus familiaris", "procedure,_shortened": "as §3"}, "[21]": {"experiment": "Oral bioavailability in rat at 10 mg/kg", "type": "ADME, organism-based", "details": "in vivo", "procedure,_shortened": "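Rat oral bioavailability from a 10 mg/kg solution dose. Separately, the HCl salt was dosed as a suspension.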"}, "[22]": {"molecular_target": "Muscarinic acetylcholine receptor M2 (Homo sapiens, UniProt P08172)", "sequence (P08172 whole entry)": "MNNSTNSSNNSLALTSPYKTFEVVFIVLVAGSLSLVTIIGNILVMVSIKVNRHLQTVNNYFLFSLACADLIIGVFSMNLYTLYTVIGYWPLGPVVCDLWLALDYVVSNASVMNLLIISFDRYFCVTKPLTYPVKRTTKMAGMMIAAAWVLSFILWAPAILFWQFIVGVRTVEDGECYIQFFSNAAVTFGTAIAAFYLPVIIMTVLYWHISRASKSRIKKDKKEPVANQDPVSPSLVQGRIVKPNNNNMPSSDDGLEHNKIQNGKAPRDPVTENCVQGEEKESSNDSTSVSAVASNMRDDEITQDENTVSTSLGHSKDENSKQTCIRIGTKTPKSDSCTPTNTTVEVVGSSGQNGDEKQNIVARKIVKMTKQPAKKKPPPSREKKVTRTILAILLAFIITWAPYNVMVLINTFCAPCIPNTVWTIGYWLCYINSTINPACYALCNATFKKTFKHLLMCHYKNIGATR", "experiment": "Activity at human M2 receptor"}, "[23]": {"molecular_target": "Muscarinic acetylcholine receptor M1 (Rattus norvegicus, UniProt P08482)", "sequence (P08482 whole entry)": "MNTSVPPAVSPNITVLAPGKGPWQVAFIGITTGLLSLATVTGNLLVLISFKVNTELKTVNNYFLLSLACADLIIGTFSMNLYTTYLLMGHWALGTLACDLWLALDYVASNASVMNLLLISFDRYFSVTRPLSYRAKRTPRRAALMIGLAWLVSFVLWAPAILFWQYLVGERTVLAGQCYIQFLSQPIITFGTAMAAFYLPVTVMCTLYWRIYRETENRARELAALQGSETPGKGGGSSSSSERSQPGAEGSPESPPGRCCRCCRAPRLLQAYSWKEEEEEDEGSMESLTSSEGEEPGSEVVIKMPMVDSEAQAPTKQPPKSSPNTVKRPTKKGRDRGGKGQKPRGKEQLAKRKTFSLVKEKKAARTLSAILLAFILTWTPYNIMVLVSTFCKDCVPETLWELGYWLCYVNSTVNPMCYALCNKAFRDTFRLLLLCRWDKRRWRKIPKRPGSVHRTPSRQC", "experiment": "Activity at rat M1 receptor"}, "[24]": {"experiment": "Unbound plasma concentration in rat", "type": "ADME, cell-free"}, "[25]": {"experiment": "Positive allosteric modulation of cynomolgus monkey M4 receptor assessed as increase in acetylcholine-induced calcium mobilization", "design": "species or system Macaca fascicularis", "procedure,_shortened": "as §2"}, "[26]": {"experiment": "Drug metabolism in human cryopreserved hepatocytes assessed as metabolite M6 formation", "type": "ADME, cell-based, Hepatocyte"}, "[27]": {"molecular_target": "Muscarinic acetylcholine receptor M5 (Homo sapiens, UniProt P08912)", "sequence (P08912 whole entry)": "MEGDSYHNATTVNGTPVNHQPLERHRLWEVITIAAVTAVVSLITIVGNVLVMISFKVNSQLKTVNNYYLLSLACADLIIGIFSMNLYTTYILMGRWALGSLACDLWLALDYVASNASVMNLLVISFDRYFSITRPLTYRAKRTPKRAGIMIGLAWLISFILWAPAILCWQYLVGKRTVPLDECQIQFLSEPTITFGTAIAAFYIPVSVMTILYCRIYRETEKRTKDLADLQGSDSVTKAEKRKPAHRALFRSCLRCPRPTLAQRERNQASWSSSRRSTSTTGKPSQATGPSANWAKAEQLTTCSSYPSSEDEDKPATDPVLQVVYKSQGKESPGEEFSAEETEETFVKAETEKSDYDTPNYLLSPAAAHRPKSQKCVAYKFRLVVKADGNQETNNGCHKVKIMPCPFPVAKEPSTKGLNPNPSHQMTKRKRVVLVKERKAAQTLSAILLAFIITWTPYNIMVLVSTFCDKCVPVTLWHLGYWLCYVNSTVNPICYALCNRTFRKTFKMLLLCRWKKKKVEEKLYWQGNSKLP", "experiment": "Activity at human M5 receptor"}, "[28]": {"experiment": "Drug metabolism in rat cryopreserved hepatocytes assessed as metabolite M3 formation", "type": "ADME, cell-based, Hepatocyte"}, "[29]": {"experiment": "Drug metabolism in cynomolgus monkey cryopreserved hepatocytes assessed as metabolite M5 formation", "type": "ADME, cell-based, Macaca fascicularis, Hepatocyte"}, "[30]": {"experiment": "Positive allosteric modulation of dog M4 receptor assessed as increase in acetylcholine-induced calcium mobilization", "design": "species or system Canis lupus familiaris", "procedure,_shortened": "as §2"}, "[31]": {"molecular_target": "Muscarinic acetylcholine receptor M1 (Homo sapiens, UniProt P11229)", "sequence (P11229 whole entry)": "as the sequence (P08482 whole entry) above, with V5A, S254T, S309P, K320R, G337A, V413I counted along it", "experiment": "Activity at human M1 receptor"}, "[32]": {"experiment": "Drug metabolism in cynomolgus monkey cryopreserved hepatocytes assessed as metabolite M1 formation", "type": "ADME, cell-based, Macaca fascicularis, Hepatocyte"}, "Cytochrome P450 2D6": {"molecular_target": "Cytochrome P450 2D6 (Homo sapiens, UniProt P10635)", "experiment": "Inhibition of CYP2D6 (unknown origin)", "type": "ADME"}, "[33]": {"experiment": "Drug metabolism in rat cryopreserved hepatocytes assessed as metabolite M4 formation", "type": "ADME, cell-based, Hepatocyte"}, "[34]": {"experiment": "Drug metabolism in dog cryopreserved hepatocytes assessed as metabolite M5 formation", "type": "ADME, cell-based, Canis lupus familiaris, Hepatocyte"}, "Cytochrome P450 3A4": {"molecular_target": "Cytochrome P450 3A4 (Homo sapiens, UniProt P08684)", "sequence (P08684 whole entry)": "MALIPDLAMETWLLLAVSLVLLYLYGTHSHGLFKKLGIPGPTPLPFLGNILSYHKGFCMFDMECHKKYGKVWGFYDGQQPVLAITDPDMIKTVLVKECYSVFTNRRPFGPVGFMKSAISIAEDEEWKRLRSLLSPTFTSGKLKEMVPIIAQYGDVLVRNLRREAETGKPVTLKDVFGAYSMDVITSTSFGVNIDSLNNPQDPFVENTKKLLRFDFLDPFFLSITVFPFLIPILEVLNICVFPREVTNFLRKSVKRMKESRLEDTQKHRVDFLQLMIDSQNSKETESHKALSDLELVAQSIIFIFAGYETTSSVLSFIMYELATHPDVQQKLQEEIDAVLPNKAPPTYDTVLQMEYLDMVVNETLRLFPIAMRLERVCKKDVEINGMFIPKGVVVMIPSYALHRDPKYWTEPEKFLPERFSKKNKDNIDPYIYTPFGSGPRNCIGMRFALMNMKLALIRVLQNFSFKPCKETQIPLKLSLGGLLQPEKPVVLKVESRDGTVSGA", "experiment": "Inhibition of CYP3A4 (unknown origin)", "type": "ADME"}, "Cytochrome P450 2C9": {"molecular_target": "Cytochrome P450 2C9 (Homo sapiens, UniProt P11712)", "experiment": "Inhibition of CYP2C9 (unknown origin)", "type": "ADME"}}}
{"smiles": "Cc1nnc2sc(C(=O)NCc3ccc(-c4cccnc4F)cc3)c(N)c2c1C", "values": [{"measurement": "Drug metabolism", "setting": "[1]", "result": "Metabolite_Detected"}, {"measurement": "IC50", "setting": "[2]", "result": "> 33", "unit": "µM"}, {"measurement": "Drug metabolism", "setting": "[3]", "result": "Metabolite_Detected"}, {"measurement": "Drug metabolism", "setting": "[4]", "result": "Metabolite_Detected"}, {"measurement": "Drug metabolism", "setting": "[5]", "result": "Metabolite_Detected"}, {"measurement": "Activity", "setting": "Salmonella typhimurium [6]", "result": "Non-Toxic"}, {"measurement": "Drug metabolism", "setting": "[7]", "result": "Metabolite_Detected"}, {"measurement": "EC50", "setting": "[8]; read-out: EC50", "result": 0.0135, "unit": "µM"}, {"measurement": "EC50", "setting": "[8]; read-out: pEC50 (converted)", "result": 0.0117, "unit": "µM"}, {"measurement": "Activity", "setting": "Salmonella typhimurium [9]", "result": "Non-Toxic"}, {"measurement": "Drug metabolism", "setting": "[10]", "result": "Metabolite_Detected"}, {"measurement": "Drug metabolism", "setting": "[11]", "result": "Metabolite_Detected"}, {"measurement": "EC50", "setting": "[12]", "result": "> 30", "unit": "µM"}, {"measurement": "Drug metabolism", "setting": "[13]", "result": "Metabolite_Detected"}, {"measurement": "Activity", "setting": "Salmonella typhimurium [14]", "result": "Non-Toxic"}, {"measurement": "beta t1/2", "setting": "Rattus norvegicus", "result": 2.7, "unit": "h"}, {"measurement": "EC50", "setting": "[15]", "result": 0.091, "unit": "µM"}, {"measurement": "Drug metabolism", "setting": "[16]", "result": "Metabolite_Detected"}, {"measurement": "Drug metabolism", "setting": "[17]", "result": "Metabolite_Detected"}, {"measurement": "EC50", "setting": "[18]", "result": "> 30", "unit": "µM"}, {"measurement": "K(p,uu,brain)", "setting": "[19]", "result": 2.6}, {"measurement": "Kp uu at 2 h", "setting": "[20]", "result": 4.8}, {"measurement": "bioavailability", "setting": "[21]", "result": 61, "unit": "%"}, {"measurement": "EC50", "setting": "[22]", "result": "> 30", "unit": "µM"}, {"measurement": "EC50", "setting": "[23]", "result": "> 30", "unit": "µM"}, {"measurement": "fraction unbound", "setting": "[24]", "result": 0.002}, {"measurement": "pEC50", "setting": "[25]", "result": 7.06}, {"measurement": "Drug metabolism", "setting": "[26]", "result": "Metabolite_Detected"}, {"measurement": "EC50", "setting": "[27]", "result": "> 30", "unit": "µM"}, {"measurement": "Drug metabolism", "setting": "[28]", "result": "Metabolite_Detected"}, {"measurement": "Drug metabolism", "setting": "[29]", "result": "Metabolite_Detected"}, {"measurement": "EC50", "setting": "[30]", "result": 0.111, "unit": "µM"}, {"measurement": "pEC50", "setting": "[30]", "result": 6.95}, {"measurement": "EC50", "setting": "[31]", "result": "> 30", "unit": "µM"}, {"measurement": "Drug metabolism", "setting": "[32]", "result": "Metabolite_Detected"}, {"measurement": "IC50", "setting": "Cytochrome P450 2D6", "result": 19, "unit": "µM"}, {"measurement": "Drug metabolism", "setting": "[33]", "result": "Metabolite_Detected"}, {"measurement": "Drug metabolism", "setting": "[34]", "result": "Metabolite_Detected"}, {"measurement": "IC50", "setting": "Cytochrome P450 3A4", "result": "> 30", "unit": "µM"}, {"measurement": "IC50", "setting": "Cytochrome P450 2C9", "result": "> 30", "unit": "µM"}]}
